# Measurements from ChEMBL document CHEMBL1122268, “Mechanism of action of 2',5-difluoro-1-arabinosyluracil” (J Med Chem, 1983).
# Assays:
# [1] = molecular target: Lacticaseibacillus casei; experiment: Inhibition of dTMP synthetase in the absence of CH2-H4 folate Lactobacillus casei; type: functional
# [2] = test system: L5178Y; experiment: The growth inhibition of L5178Y cell line; type: functional, cell-based; details: Mus musculus
# [3] = test system: P815; experiment: The growth inhibition of P815 cell line; type: functional, cell-based; details: Mus musculus
# [4] = test system: S49; experiment: The growth inhibition of S-49 mouse lymphoma cells; type: functional, cell-based
# Procedure, shortened: (§1)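 S-49 or thymidine kinase-deficient S-49/TK⁻ cells in 1 mL DMEM with 10% heat-inactivated horse serum plus inhibitor, 37 °C, 10% CO2, 72 h; cell density counted daily by Coulter counter; EC50 = concentration halving growth rate relative to untreated controls.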
# [5] = test system: S49; experiment: Reduction of deoxy-Adenosinetriphosphate pool after 1 hour incubation in S-49 cells(2 X 10e 5) at a concentration of 16.5 uM; type: functional, Mus musculus
# Procedure, shortened: (§2)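 Mouse lymphoma S-49 suspension cultures at 2 × 10^5 cells/mL in DMEM with 10% heat-inactivated horse serum, 37 °C, exposed to 16.5 μM drug; dATP, dCTP, dGTP, dTTP pool sizes measured at 1 h (dTTP also 4 h), expressed as percent of original value.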
# [6] = test system: S49; experiment: Reduction of deoxy-[…] pool after 1 hour incubation in S-49 cells(2 X 10e 5) at a concentration of 16.5 uM; type: functional, Mus musculus; procedure, shortened: as §2
# [7] = test system: S49; experiment: Reduction of deoxy-Thymidinetriphosphate pool after 1 hour incubation in S-49 cells(2 X 10e 5) at a concentration of 16.5 uM; type: functional, Mus musculus; procedure, shortened: as §2
# [8] = test system: S49; experiment: Reduction of deoxy-Thymidinetriphosphate pool after 4 hour incubation in S-49 cells(2 X 10e 5) at a concentration of 16.5 uM; type: functional, Mus musculus; procedure, shortened: as §2
# [9] = test system: S49; experiment: Reduction of deoxy-Cytidinetriphosphate pool after 1 hour incubation in S-49 cells(2 X 10e 5) at a concentration of 16.5 uM; type: functional, Mus musculus; procedure, shortened: as §2
# [10] = test system: S49; experiment: The growth inhibition of thymidine kinase deficient S-49 cells; type: functional, cell-based; details: Mus musculus; procedure, shortened: as §1
# [11] = test system: Thymidylate synthase (Lactobacillus casei); experiment: Rate constant for the inactivation of DTMP synthetase in the presence of cofactor CH2-H4 folate
smiles,measurement,setting,value
O=c1ccn([C@H]2C[C@H](O)[C@@H](COP(=O)(O)O)O2)c(=O)[nH]1 [DEOXYURIDINE MONOPHOSPHATE],Ki,[1],2.3 µM
O=c1[nH]c(=O)n([C@H]2O[C@@H](CO)[C@H](O)[C@H]2F)cc1F,EC50,[2],3.8 µM
same,EC50,[3],2.6 µM
same,EC50,[4],3.3 µM
same,Decrease,[5],90%
same,Decrease,[6],< 20%
same,Decrease,[7],80%
same,Decrease,[8],40%
same,Increase,[9],172%
same,EC50,[10],400 µM
same,Rate constant,[11],2.4 min⁻¹
O=c1[nH]c(=O)n([C@@H]2O[C@H](COP(=O)(O)O)[C@@H](O)[C@@H]2F)cc1F,Ki,[1],3.3 µM
O=c1[nH]c(=O)n([C@H]2C[C@H](O)[C@@H](COP(=O)(O)O)O2)cc1Cl,Ki,[1],0.19 µM
